Assay outcomes from PubChem.
Only some compounds are listed: those with a hit (about 4.5% of all), similar ones and a draw of the others.
TAAR1 ag: human TAAR1 agonists, primary screen, Fluo-8 calcium fluorescence, CHO RD-HGA16 cells. vehicle wells 0%, saturating PEA agonist 100%. activation, % at 3 µM. 360,000 tested, 0.99% active. AID 624467, 2012;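 active = activation above the mean activation of all test compounds in the run plus 3 SD, cut at about 38% in these data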
Target sequence (Q96RJ0 whole entry, looked up): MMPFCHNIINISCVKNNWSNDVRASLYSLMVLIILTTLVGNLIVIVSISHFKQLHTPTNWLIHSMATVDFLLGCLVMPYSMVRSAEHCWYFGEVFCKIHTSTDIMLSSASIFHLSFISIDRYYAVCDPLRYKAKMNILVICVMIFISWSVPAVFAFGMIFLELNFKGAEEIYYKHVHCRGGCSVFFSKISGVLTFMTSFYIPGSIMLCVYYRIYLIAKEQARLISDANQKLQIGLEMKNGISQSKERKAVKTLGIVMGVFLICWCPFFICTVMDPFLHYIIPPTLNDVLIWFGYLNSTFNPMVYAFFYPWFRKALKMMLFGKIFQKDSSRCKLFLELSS
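Signal – calcium-sensitive Fluo-8 signal, excitation 470-495, emission 515-575 nm · System – RD-HGA16 (CHO) cells co-expressing Gα16 and hTAAR1 · Incubation – 17-24 h seeding, 75 min 37 °C dye, 30 min RT · Compound dosing – 3 µM single concentration · Repeats – no replicates (n 1)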
OX1R antag-1: OX1R (HCRTR1) antagonists, primary screen, fluorescence, CHO/OX1R cells, Fluo-8 calcium, orexin A; Fluo-8 calcium fluorescence; inhibition, % at 5 µM; 330,000 tested, 0.43% active; AID 434989, 2010;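 active = inhibition above its plate's threshold, mean inhibition of all tested compounds on the plate plus 3 SD, cut at about 37% in these data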;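 also: 0% = orexin A challenge wells and 100% = SB-334867-A antagonist wells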
OX1R antag-2: antagonists of human orexin 1 receptor (OX1R); inhibition, % at 6.6 µM; Orexin/Hypocretin receptor type 1 (Homo sapiens), O43613; OX1R-expressing cells, FRET antagonist read-out; 330,000 tested, 1.8% active; in the data active = inhibition mostly above about 38%, no sharp cut-off; inactive = mostly below about 40%;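 also: 0% = agonist challenge alone and 100% = reference antagonist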
GPR7 antag: GPR7 receptor antagonists, primary screen, cell-based, fluorescence, single concentration; inhibition, % at 4.4 µM; 290,000 tested, 1.1% active; GPR7-expressing cells, fluorescence antagonist assay; Neuropeptides B/W receptor type 1 (Homo sapiens), P48145; in the data active = inhibition above about 16%, passing the limit was not always enough;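 also: cells stimulated with the agonist NPW; 0% = agonist with vehicle and 100% = vehicle without agonist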
Target sequence (P48145 whole entry, looked up): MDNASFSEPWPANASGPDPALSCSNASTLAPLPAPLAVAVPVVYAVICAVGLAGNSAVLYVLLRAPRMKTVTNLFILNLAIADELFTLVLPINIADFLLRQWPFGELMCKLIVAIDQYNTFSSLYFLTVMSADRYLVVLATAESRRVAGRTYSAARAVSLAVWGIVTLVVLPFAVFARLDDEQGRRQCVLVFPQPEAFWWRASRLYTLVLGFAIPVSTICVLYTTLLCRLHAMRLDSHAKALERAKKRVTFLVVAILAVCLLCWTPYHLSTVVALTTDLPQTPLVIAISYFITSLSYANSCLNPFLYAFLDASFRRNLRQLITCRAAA
TAAR1 antag: human TAAR1 antagonists, primary screen, Fluo-8 calcium fluorescence, CHO RD-HGA16 cells. inhibition, % at 3 µM. Trace amine-associated receptor 1 (Homo sapiens), Q96RJ0. antagonist. 360,000 tested, 1.5% active;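 active = inhibition above a per-plate cutoff, the mean inhibition of test compounds on that plate plus 3 SD, cut at about 49% in these data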;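 also: 0% = DMSO plus EC80 beta-PEA response and 100% = DMSO alone without agonist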
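Test system: hTAAR1-expressing CHO RD-HGA16 cells, Gα16-coupled; Probe or stimulus: EC80 β-phenethylamine stimulus; Compound dosing: single nominal final test compound concentration of 3 µM; Timing: 140 s kinetic read after compound, 140 s after agonist; Signal: Fluo-8 calcium-sensitive fluorescence; Measure: % inhibition of agonist calcium response; Controls: DMSO and EC80 PEA controls.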
CHO parental Ca: ATP-evoked calcium signal inhibitors, parental CHO, primary screen, counter-screen for OX1R antagonist project, cell-based, fluorescence, Fluo-8 calcium dye. AID 463079, 2010. 330,000 tested, 0.63% active. inhibition, % at 5.6 µM. parental CHO-K1, ATP-induced calcium, Fluo-8 fluorescence;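 active = inhibition above that plate's mean sample inhibition plus 3 SD, cut at about 26% in these data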;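 also: 0% = ATP-challenged DMSO wells and 100% = DMSO wells without ATP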
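Assay system – parental CHO cells · Reagent – ATP stimulus · Detection – intracellular calcium via Fluo-8 no-wash fluorescent dye · Evaluation – percent inhibition of ATP-evoked calcium rise, normalized to controls · Controls – ATP wells versus no-ATP DMSO wells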
The depositor's hits bear a star; · = no result shown.

SMILES	TAAR1 ag	OX1R antag-1	OX1R antag-2	GPR7 antag	TAAR1 antag	CHO parental Ca
Oc1ccccc1/C=N/Nc1nccnc1Cl	41.5*	-33.3	18.7	-2.0	-15.4	-3.9
Cc1cc(N)n2ncc(-c3ccccc3)c2n1	8.6	1.3	56.5	-6.2	5.1	-8.3
OCCN1CCN(c2ncnc3c2c(-c2ccccc2)cn3-c2ccc(Br)cc2)CC1	6.3	-15.6	20.5	0.5	24.0	-10.4
Nc1ccn([C@@H]2O[C@H](C(=O)N[C@H](Cc3ccccc3)C(=O)N[C@H]3CCCCNC3=O)[C@@H](O)[C@H]2O)c(=O)n1	12.5	·	·	·	-9.4	·
CCCCNC(=O)C[C@H]1C[C@@]2(C(=O)OC)C(=C[C@H](C(C)(C)C)O[C@@H]2C)N(Cc2ccccc2)C1=O	-2.1	·	·	·	-41.8	·
O=C(CCCOc1ccc(Br)cc1)Nc1ccc(S(=O)(=O)N2CCOCC2)cc1	16.4	27.1	14.3	·	42.8	34.6*
CC(C)[C@@H]1CC[C@@H](C)C[C@H]1OC[B-](F)(F)F	0.3	·	·	·	-18.4	·
CC1CCN(C2=C(NS(=O)(=O)c3ccccc3)C(=O)c3ccccc3C2=O)CC1	-4.2	-32.3	61.7	-23.7	-1.1	-25.6
O=C(c1cc2c(s1)-c1ccccc1S(=O)(=O)C2)N1CCN(Cc2ccccc2)CC1	12.5	-16.1	18.4	8.5	51.0*	0.8
c1ccc2c(C[C@@H]3CNCCN3CC3CCCCC3)cccc2c1	41.3*	-18.8	8.4	·	-1.1	2.6
COc1cc(/C=N/NC(=O)Cc2ccccc2)cc([N+](=O)[O-])c1O	3.0	0.1	53.7*	-14.8	-6.3	-2.4
COc1ccc(NC(=O)CN2CCc3ccccc3C2)cc1	4.2	·	·	·	-2.7	·
Cc1ccc(CNC(=O)C2CCC(=O)N2C(C)C)cc1 (stereo unspecified)	-1.2	2.3	-9.4	-4.8	12.1	-0.7
O=C1C(=O)N(CCN2CCOCC2)C(c2ccccn2)/C1=C(/O)c1ccc(F)cc1 (stereo unspecified)	10.4	-5.7	42.9*	9.3	13.0	-4.3
CSCCCc1cn([C@@H](CO)C(=O)NCCCCCCCCCCC(=O)N2CCNCC2)nn1	7.5	-20.5	20.0	·	4.2	-12.6
CC(C)Cn1c(N)c(C(=O)COC(=O)c2cc(S(=O)(=O)N3CCOCC3)ccc2Br)c(=O)n(C)c1=O	21.5	7.8	9.2	·	54.4*	-11.5
O=C(Nc1ccccc1Cl)c1cc(C2CCCCN2C(=O)CCCc2ccccc2)on1 (stereo unspecified)	3.3	·	·	·	-1.7	·
CCC(C)(C(=O)NC1CCCCC1)N(Cc1ccco1)C(=O)c1cnccn1 (stereo unspecified)	2.6	-17.3	14.6	15.8*	-6.9	-14.8
CCCc1cc(=O)n2[nH]c(Cc3ccccc3)nc2n1	9.5	-23.1	21.5	17.6*	-14.8	-14.9
CC(C)=NNc1nc2c(c(=O)[nH]c(=O)n2C)n1CCCc1ccccc1	1.7	-33.2	5.9	-20.8	-8.8	-30.4
Cc1ccc(O)c(-c2cc(-c3ccccc3[N+](=O)[O-])[nH]n2)c1	8.8	-8.5	18.5	16.9	56.9*	-3.7
O=C(Nc1ccc2ncccc2c1)Nc1ccc2ncccc2c1	20.3	-4.5	76.0*	4.6	1.6	-14.3
COc1ccc(C(C(=O)NC(C)(C)C)n2c(-c3ccc(C(F)(F)F)cc3)nc3ccccc32)cc1 (stereo unspecified)	0.0	·	·	·	-53.5	·
CCOC(=O)c1cccc(NC(=O)c2c(N)n(C)c(=O)[nH]c2=O)c1	·	-9.5	28.9	·	·	-5.6
O=C(O)C1C2CC3C(OC(=O)C31)C2Cl (stereo unspecified)	-0.8	-3.6	9.7	-5.3	3.6	-6.3
SMILES	TAAR1 ag	OX1R antag-1	OX1R antag-2	GPR7 antag	TAAR1 antag	CHO parental Ca
CN(c1ccccc1)S(=O)(=O)c1ccc(Cl)c(C(=O)OCC(=O)c2c(N)n(C)c(=O)n(C)c2=O)c1	11.6	·	·	·	61.3*	·
COc1cc(NC(=O)c2cccs2)c(OC)cc1NC(=O)CCC(=O)Nc1ccc2ncccc2c1	15.4	·	·	8.8	53.1*	·
O=C(Nc1ccc([N+](=O)[O-])cc1)C1CC1(c1ccccc1)c1ccccc1 (stereo unspecified)	1.2	24.0	28.3	-2.1	53.6*	-5.6
CCOC(=O)C1CCN(C(=O)c2c(C)oc3c2C(=O)c2ccccc2C3=O)CC1	2.3	-33.2	70.3*	-13.5	26.4	-18.2
CCCSc1cc(NCCOC(=O)CCC)c([N+](=O)[O-])c2nonc12	-0.3	-12.2	66.4*	-3.9	-19.1	-9.2
COc1ccc(N2CCc3c(C)nc4c(OC)cccc4c32)cc1	0.6	-5.4	70.4*	5.8	-28.3	5.8
CC(C=NN=C1C(=O)Nc2ccccc21)=Cc1ccccc1	3.7	·	·	·	-12.9	·
O=C(NN=C1c2ccccc2-c2ccccc21)c1ccccc1Br	6.7	24.1	48.9*	6.1	-16.1	-20.0
OC(COc1ccc2cc(Br)ccc2c1)CN1CCOCC1 (stereo unspecified)	9.1	-14.1	27.9	13.7	-2.4	-10.6
N#C/C(=N\Nc1ccc(Cl)cc1)C(N)=S	10.4	20.8	49.5*	11.1	0.0	17.6
O=C(NCC(c1ccco1)N1CCc2ccccc2C1)c1ccc(Cl)c([N+](=O)[O-])c1 (stereo unspecified)	4.2	-17.4	36.4	·	3.5	-15.4
Clc1ccc2c(c1)-c1[nH]ncc1CS2	1.9	-5.0	3.9	-13.6	-38.8	2.1
CSc1ccc(CN2CCN(Cc3ccc([N+](=O)[O-])cc3)CC2)cc1	-1.7	-25.8	28.7	31.0*	3.0	-5.1
COc1ccccc1NC(=O)Cc1csc(NC(=S)Nc2ccccc2)n1	23.6	4.5	16.4	11.4	37.2	-0.7
CC(=O)Nc1ccc(OCC(=O)Nc2ccc(Cl)c(S(=O)(=O)N3CCOCC3)c2)cc1	13.6	54.0*	18.6	·	44.8	29.0*
